Active and inactive are the calls of the source. No cut-off for these calls is given here.
What was measured:
Trypanosoma cruzi [1] = assay: Antitrypanosomal activity against Trypanosoma cruzi Arequipa trypomastigote froms infected in mouse blood incubated for 24 hrs by Neubauer chamber based assay; format: functional, organism-based
Summary of the method: (§1)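 Mouse blood taken at peak parasitemia (day 7) was diluted with uninfected blood to 4×10^6 trypomastigotes/mL, then 1:2 in RPMI 1640. Drugs from DMSO stocks were added at 1, 10, 25, 50 and 100 µM and incubated 24 h at 4–8 °C. Parasites were counted in a Neubauer chamber in triplicate. IC50 was calculated versus control.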

Trypanosoma cruzi [2] = assay: Antitrypanosomal activity against Trypanosoma cruzi SN3 amastigote forms infected in African green monkey Vero cells incubated for 72 hrs by Giemsa staining based micrscopy; format: functional, organism-based
Summary of the method: (§2)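 Vero cells (RPMI, 10% inactivated FBS, 37 °C, 5% CO2) were seeded at 1×10^4/well on coverslips and cultured 2 days. They were infected 24 h with metacyclic forms at 10:1. After washing off free parasites, drugs were added at 0.1–100 µM for 72 h. Slides were methanol-fixed and Giemsa-stained; amastigotes were counted in 200 host cells versus untreated. IC50 was calculated.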

Vero = assay: Cytotoxicity in African green monkey Vero cells incubated for 72 hrs; format: cell-based; conditions: Chlorocebus sabaeus
Trypanosoma cruzi [3] = assay: Antitrypanosomal activity against Trypanosoma cruzi Tulahuen epimastigote forms incubated for 72 hrs by hemocytometry; format: functional, organism-based
Summary of the method: (§3)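 Epimastigotes grown in MTL medium with 10% inactivated FBS at 28 °C. Compounds were dissolved in DMSO (0.01% v/v) and added at 0.1–100 µM for 72 h. Parasites were counted in a Neubauer chamber. IC50 (50% growth inhibition) was derived by linear regression of Kc values. Values are averages of four determinations.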

Trypanosoma cruzi [4] = assay: Antitrypanosomal activity against Trypanosoma cruzi SN3 epimastigote forms incubated for 72 hrs by hemocytometry; format: functional, organism-based; conditions: SN3, 72 h; summary of the method: as §3
[5] = Selectivity index, ratio of IC50 for cytotoxicity in African green monkey Vero cells to IC50 for antitrypanosomal activity against Trypanosoma cruzi […] epimastigote forms
Trypanosoma cruzi [6] = assay: Antitrypanosomal activity against Trypanosoma cruzi Arequipa epimastigote forms incubated for 72 hrs by hemocytometry; format: functional, organism-based; summary of the method: as §3
[7] = Selectivity index, ratio of IC50 for cytotoxicity in African green monkey Vero cells to IC50 for antitrypanosomal activity against Trypanosoma cruzi […] amastigote forms; format: toxicity, cell-based; conditions: read-out: Ratio IC50
Trypanosoma cruzi [8] = assay: Antitrypanosomal activity against Trypanosoma cruzi Tulahuen trypomastigote froms infected in mouse blood incubated for 24 hrs by Neubauer chamber based assay; format: functional, organism-based; summary of the method: as §1
Trypanosoma cruzi [9] = assay: Antitrypanosomal activity against Trypanosoma cruzi SN3 trypomastigote froms infected in mouse blood incubated for 24 hrs by Neubauer chamber based assay; format: functional, organism-based; summary of the method: as §1
Trypanosoma cruzi [10] = assay: Antitrypanosomal activity against Trypanosoma cruzi Arequipa amastigote forms infected in African green monkey Vero cells incubated for 72 hrs by Giemsa staining based micrscopy; format: functional, organism-based; summary of the method: as §2
Trypanosoma cruzi [11] = assay: Antitrypanosomal activity against Trypanosoma cruzi Tulahuen amastigote forms infected in African green monkey Vero cells incubated for 72 hrs by Giemsa staining based micrscopy; format: functional, organism-based; summary of the method: as §2
Trypanosoma cruzi [12] = assay: Inhibition of Trypanosoma cruzi Arequipa Fe-SOD at <50 uM by NBT dye based spectrophotometry; conditions: dose microM <50
Summary of the method: (§4)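 Fe-SOD source: Arequipa epimastigote homogenate (STE buffer pH 7.8, sonication, centrifugation, supernatant; protein by Bradford); CuZn-SOD was commercial human erythrocyte enzyme. Activity was measured as NBT reduction by superoxide in 50 mM potassium phosphate pH 7.8, with compounds at 5 concentrations (1–100 µM). A560 was read before and after 10 min under lamp light with stirring. Three rate determinations; Newman–Keuls test.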

Trypanosoma cruzi [13] = assay: Antitrypanosomal activity against Trypanosoma cruzi Arequipa trypomastigotes infected in BALB/c mouse assessed as reduction in splenomegaly by measuring weight percent of spleens […] at 100 mg/kg, po dosed on alternating days (7 to 15 days post infection) by PCR analysis (reference value: 1.603%); format: functional
[14] = Inhibition of Trypanosoma cruzi Arequipa Fe-SOD by NBT dye based spectrophotometry; summary of the method: as §4
Trypanosoma cruzi [15] = assay: (§5) Antitrypanosomal activity against Trypanosoma cruzi Arequipa trypomastigotes infected in BALB/c mouse assessed as reduction in parasitemia level in heart measured during acute phase (days 0 to 40 post infection) at 50 to 100 mg/kg, po dosed on alternating days (7 to 15 days post infection) by PCR analysis; format: functional, organism-based; conditions: dose 50-100 mg/kg
Trypanosoma cruzi [16] = assay: Antitrypanosomal activity against Trypanosoma cruzi Arequipa trypomastigotes infected in BALB/c mouse assessed as reduction in splenomegaly by measuring weight percent of spleens […] at 50 mg/kg, po dosed on alternating days (7 to 15 days post infection) by PCR analysis (reference value: 1.603%); format: functional; set-up: scale not given: the % may be the effect or the level left
Trypanosoma cruzi [17] = assay: as §5, with “stomach” for “heart”, “at” for “at 50 to”; format: functional, organism-based
Trypanosoma cruzi [18] = assay: Antitrypanosomal activity against Trypanosoma cruzi infected in African green monkey Vero cells assessed as reduction in number of amastigotes per infected cell measured up to 10 days by Giemsa staining based hemocytometry; format: functional; conditions: time day <=10
Summary of the method: (§6)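 Vero cells infected with metacyclic forms (10:1) were exposed to one concentration per compound immediately after infection for 12 h at 37 °C, 5% CO2. After washing, cultures were kept 10 days with fresh medium every 48 h. Every 48 h, % infected cells and amastigotes per infected cell (200 Giemsa-stained cells) and medium trypomastigotes (Neubauer) were scored. Means of three experiments.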

Trypanosoma cruzi [19] = assay: as §5, with “adipose tissue” for “heart”, “at” for “at 50 to”; format: functional, organism-based
[20] = molecular target: T1, Superoxide dismutase [Cu-Zn] (Homo sapiens, UniProt P00441); assay: Inhibition of human erythrocyte CuZn-SOD at 100 uM by NBT dye based spectrophotometry; summary of the method: as §4
Trypanosoma cruzi [21] = assay: (§7) Antitrypanosomal activity against Trypanosoma cruzi Arequipa trypomastigotes infected in BALB/c mouse assessed as reduction in parasitemia level in brain measured during acute phase (days 0 to 40 post infection) at 100 mg/kg, po dosed on alternating days (7 to 15 days post infection) by PCR analysis; format: functional, organism-based
Trypanosoma cruzi [22] = assay: Antitrypanosomal activity against Trypanosoma cruzi Arequipa trypomastigotes infected in BALB/c mouse assessed as parasitemia re-activation level measured during chronic phase ( day 90 post infection) at 100 mg/kg, po dosed on alternating days (7 to 15 days post infection) relative to acute phase infection (reference value: […]%); format: functional
Trypanosoma cruzi [23] = assay: Antitrypanosomal activity against Trypanosoma cruzi Arequipa trypomastigotes infected in BALB/c mouse assessed as reduction in mouse mortality measured during acute phase (days 0 to 40 post infection) at 50 to 100 mg/kg, po dosed on alternating days (7 to 15 days post infection); format: functional, organism-based; conditions: dose 50-100 mg/kg
Trypanosoma cruzi [24] = assay: Antitrypanosomal activity against Trypanosoma cruzi infected in African green monkey Vero cells assessed as reduction in number of trypomastigotes measured up to 10 days by Giemsa staining based hemocytometry; format: functional; conditions: time day <=10; summary of the method: as §6
Trypanosoma cruzi [25] = assay: Antitrypanosomal activity against Trypanosoma cruzi Arequipa trypomastigotes infected in BALB/c mouse assessed as reduction in parasitemia level in lung measured during acute phase (days 0 to 40 post infection) at 100 mg/kg, po dosed on alternating days (7 to 15 days post infection) by PCR analysis; format: functional, organism-based
Trypanosoma cruzi [26] = assay: as §7, with “muscle” for “brain”; format: functional, organism-based
Trypanosoma cruzi [27] = assay: Antitrypanosomal activity against Trypanosoma cruzi Arequipa trypomastigotes infected in BALB/c mouse assessed as reduction in parasitemia level in heart measured during acute phase (days 0 to 40 post infection) at 100 mg/kg, po dosed on alternating days (7 to 15 days post infection) by PCR analysis; format: functional, organism-based
Trypanosoma cruzi [28] = assay: as §7, with “bone marrow” for “brain”; format: functional, organism-based
Trypanosoma cruzi [29] = assay: as §7, with “esophagus” for “brain”; format: functional, organism-based
Trypanosoma cruzi [30] = assay: Antitrypanosomal activity against Trypanosoma cruzi infected in African green monkey Vero cells assessed as reduction in infection rate measured up to 10 days by Giemsa staining based hemocytometry; format: functional; conditions: time day <=10; summary of the method: as §6
Trypanosoma cruzi [31] = assay: Antitrypanosomal activity against Trypanosoma cruzi Arequipa trypomastigotes infected in BALB/c mouse assessed as reduction in parasitemia measured during acute phase (days 0 to 40 post infection) at 50 to 100 mg/kg, po dosed on alternating days (7 to 15 days post infection); format: functional, organism-based; conditions: dose 50-100 mg/kg
Summary of the method: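 Female BALB/c mice (8–10 weeks, 25–30 g; groups of six) were infected i.p. with 5×10^5 Arequipa blood trypomastigotes. Dosing was oral, 50 or 100 mg/kg/day, on 5 alternating days (days 7–15 pi), alongside untreated and reference-drug groups. Parasitemia was counted in 5 µL mandibular-vein blood by Neubauer chamber through day 40 pi. Data are means ± SD of six mice.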

Trypanosoma cruzi [32] = assay: Inhibition of Trypanosoma cruzi Arequipa Fe-SOD at 50 uM by NBT dye based spectrophotometry; summary of the method: as §4
[33] = molecular target: T1, Superoxide dismutase [Cu-Zn]; assay: Inhibition of human erythrocyte CuZn-SOD at 50 uM by NBT dye based spectrophotometry; summary of the method: as §4
[34] = molecular target: T1, Superoxide dismutase [Cu-Zn]; assay: Inhibition of human erythrocyte CuZn-SOD by NBT dye based spectrophotometry; summary of the method: as §4

T1 sequence (P00441 whole entry): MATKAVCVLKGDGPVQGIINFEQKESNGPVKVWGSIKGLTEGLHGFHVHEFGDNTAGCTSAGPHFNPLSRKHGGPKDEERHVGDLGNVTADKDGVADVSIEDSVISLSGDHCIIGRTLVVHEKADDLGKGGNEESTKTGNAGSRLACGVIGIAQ

| IC50 (Trypanosoma cruzi [1]) [µM] | IC50 (Trypanosoma cruzi [2]) [µM] | IC50 (Trypanosoma cruzi [3]) [µM] | IC50 (Trypanosoma cruzi [4]) [µM] | IC50 (Trypanosoma cruzi [6]) [µM] | IC50 (Trypanosoma cruzi [8]) [µM] | IC50 (Trypanosoma cruzi [9]) [µM] | IC50 (Trypanosoma cruzi [10]) [µM] | IC50 (Trypanosoma cruzi [11]) [µM] | SMILES | IC50 (Vero) [µM] | Spleen weight percent (Trypanosoma cruzi [13]) [%] | IC50 [14] [µM] | Activity (Trypanosoma cruzi [15]) | Activity (Trypanosoma cruzi [16]) [%] | Activity (Trypanosoma cruzi [17]) | inhibition (INH) (Trypanosoma cruzi [18]) [%] | Activity (Trypanosoma cruzi [19]) | Activity (Trypanosoma cruzi [21]) | Activity (Trypanosoma cruzi [22]) [%] | Activity (Trypanosoma cruzi [23]) | further results |
| --- | --- | --- | --- | --- | --- | --- | --- | --- | --- | --- | --- | --- | --- | --- | --- | --- | --- | --- | --- | --- | --- |
| 26.8 | 5.7 | 28 | 12.8 | 28 | 22.3 | 4.6 | 18.6 | 20.2 | O=C(CCN1CCN(c2cccc(C(F)(F)F)c2)CC1)c1ccsc1 | 4.8 | – | – | – | – | – | – | – | – | – | – | selectivity ratio [5]: 1; selectivity ratio [7]: 1 |
| 20.3 | 72.9 | 50.3 | 179 | 26 | 2.5 | 33 | 10.8 | 22.8 | O=C(CCN1CCN(c2ccc([N+](=O)[O-])cc2C(F)(F)F)CC1)c1csc2ccccc12 | 2850 | 0.892 | 71.1 | Active | 1.171 | Active | 74 | Active | Active | 0 | Active | inhibition (Trypanosoma cruzi [12]): 100%; inhibition [20]: inactive; inhibition (INH) (Trypanosoma cruzi [24]): 64%; Activity (Trypanosoma cruzi [25]): Active; Activity (Trypanosoma cruzi [26]): Active; Activity (Trypanosoma cruzi [27]): Active; Activity (Trypanosoma cruzi [28]): Active; Activity (Trypanosoma cruzi [29]): Active; inhibition (INH) (Trypanosoma cruzi [30]): 76%; Activity (Trypanosoma cruzi [31]): Active |
| 35.9 | 20.7 | 35.5 | 41.4 | 77.7 | 0.5 | 18.6 | 11.7 | 19.8 | O=C(CCN1CCN(c2ccc([N+](=O)[O-])cc2)CC1)c1csc2ccccc12 | 1710 | 0.729 | 7.8 | Active | 1.174 | Active | 45 | Active | Active | 0 | Active | inhibition (Trypanosoma cruzi [32]): 100%; inhibition [33]: 100%; inhibition (INH) (Trypanosoma cruzi [24]): 59%; Activity (Trypanosoma cruzi [25]): Active; Activity (Trypanosoma cruzi [26]): Active; IC50 [34]: 46.6 µM; Activity (Trypanosoma cruzi [27]): Active; Activity (Trypanosoma cruzi [28]): Active; Activity (Trypanosoma cruzi [29]): Active; inhibition (INH) (Trypanosoma cruzi [30]): 59%; Activity (Trypanosoma cruzi [31]): Active |
